According to ChEMBL document CHEMBL1153310, “New prostaglandin derivative for glaucoma treatment” (Bioorg Med Chem Lett, 2009):

How the values were obtained:
Oryctolagus cuniculus [1] = experiment: Reduction in intraocular pressure in carbomer-induced glaucoma in albino rabbit at 0.005%, topical administration measured after 30 mins; format: functional, Eye
Summary of the method: (§1)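 Glaucoma induced by carbomer injection into the anterior chamber; IOP checked every 30 min over the first 3 h, then at least three times daily until stabilized at high levels. Drug instilled topically, once (single-dose) or daily for 5 days (repeated). IOP measured by Tono-Pen tonometer; single-dose readings at 30, 60, 120 and 240 min; AUC in mm Hg h.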

Oryctolagus cuniculus [2] = experiment: Reduction in intraocular pressure in carbomer-induced glaucoma in albino rabbit at 0.005%, topical administration measured after 60 mins; format: functional, Eye; summary of the method: as §1
Oryctolagus cuniculus [3] = experiment: Reduction in intraocular pressure in carbomer-induced glaucoma in albino rabbit at 0.005%, topical administration measured after 120 mins; format: functional, Eye; summary of the method: as §1
Oryctolagus cuniculus [4] = experiment: Reduction in intraocular pressure in carbomer-induced glaucoma in albino rabbit at 0.005%, topical administration continuously measured after […]; format: functional, Eye; summary of the method: as §1
Oryctolagus cuniculus [5] = experiment: Reduction in intraocular pressure in carbomer-induced glaucoma in albino rabbit at 0.005%, topical administration measured after 240 mins; format: functional, Eye; summary of the method: as §1
Oryctolagus cuniculus [6] = experiment: Reduction in intraocular pressure in carbomer-induced glaucoma in pigmented rabbit at 0.005%, topical administration measured after 30 mins; format: functional, Eye; summary of the method: as §1
Oryctolagus cuniculus [7] = experiment: Reduction in intraocular pressure in carbomer-induced glaucoma in pigmented rabbit at 0.005%, topical administration measured after 60 mins; format: functional, Eye; summary of the method: as §1
Oryctolagus cuniculus [8] = experiment: Reduction in intraocular pressure in carbomer-induced glaucoma in pigmented rabbit at 0.005%, topical administration measured after 120 mins; format: functional, Eye; summary of the method: as §1
Oryctolagus cuniculus [9] = experiment: Reduction in intraocular pressure in carbomer-induced glaucoma in pigmented rabbit at 0.005%, topical administration measured after 240 mins; format: functional, Eye; summary of the method: as §1
Oryctolagus cuniculus [10] = experiment: Reduction in intraocular pressure in carbomer-induced glaucoma in pigmented rabbit at 0.005%, topical administration for 1 day; format: functional, Eye; summary of the method: as §1
Oryctolagus cuniculus [11] = experiment: Reduction in intraocular pressure in carbomer-induced glaucoma in pigmented rabbit at 0.005%, topical administration continuously for 2 days; format: functional, Eye; summary of the method: as §1
Oryctolagus cuniculus [12] = experiment: Reduction in intraocular pressure in carbomer-induced glaucoma in pigmented rabbit at 0.005%, topical administration continuously for 3 days; format: functional, Eye; summary of the method: as §1
Oryctolagus cuniculus [13] = experiment: Reduction in intraocular pressure in carbomer-induced glaucoma in pigmented rabbit at 0.005%, topical administration continuously for 4 days; format: functional, Eye; summary of the method: as §1
Oryctolagus cuniculus [14] = experiment: Reduction in intraocular pressure in carbomer-induced glaucoma in pigmented rabbit at 0.005%, topical administration continuously for 5 days; format: functional, Eye; summary of the method: as §1
Oryctolagus cuniculus [15] = experiment: Increase in glutathione levels in aqueous humor of normotensive pigmented rabbit at 0.005%, topical administration; format: functional, Aqueous humor of eyeball
Summary of the method: (§2)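 Normotensive rabbits given a single topical instillation at one of three dose levels. Aqueous humour centrifuged at 100.000g, 4 °C for 30 min. Supernatant diluted in phosphate-EDTA buffer and reacted with o-phthaldialdehyde (1 mg/ml) for 15 min at room temperature. Fluorescence read at ex 350/em 420 nm, calibrated with a GSH standard curve.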

Oryctolagus cuniculus [16] = experiment: Increase in glutathione levels in aqueous humor of carbomer-induced glaucomatous pigmented rabbit at 0.005%, topical administration continuously for 5 days by fluorimetry; format: functional, Aqueous humor of eyeball
Summary of the method: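 Carbomer-glaucomatous rabbits given daily topical 0.005% instillation for 5 days. Aqueous humour centrifuged at 100.000g, 4 °C for 30 min. Supernatant diluted in phosphate-EDTA buffer and reacted with o-phthaldialdehyde (1 mg/ml) for 15 min at room temperature. Fluorescence read at ex 350/em 420 nm against a GSH standard curve, in pmol/ml.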

Oryctolagus cuniculus [17] = experiment: Increase in cGMP levels in aqueous humor of carbomer-induced glaucomatous pigmented rabbit at 0.005%, topical administration continuously for 5 days by radioimmunoassay; format: functional, Aqueous humor of eyeball
Summary of the method: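 Aqueous humour taken after 5 days of daily topical instillation at 0.005%. Samples treated with 10% trichloroacetic acid and centrifuged. TCA extracted with 0.5 M tri-n-octylamine in 1,1,2-trichloro-1,2,2-trifluoroethane. cGMP quantified by radioimmunoassay using labelled cGMP.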

Oryctolagus cuniculus [18] = experiment: Reduction in intraocular pressure in carbomer-induced glaucoma in pigmented rabbit at 0.005%, topical administration continuously for 5 days relative to latanoprost; format: functional, Eye; parameters: scale not given: the % may be the effect or the level left; summary of the method: as §1
Oryctolagus cuniculus [19] = experiment: Increase in glutathione levels in aqueous humor of normotensive pigmented rabbit at 0.008%, topical administration; format: functional, Aqueous humor of eyeball; summary of the method: as §2
Oryctolagus cuniculus [20] = experiment: Increase in glutathione levels in aqueous humor of normotensive pigmented rabbit at 0.01%, topical administration; format: functional, Aqueous humor of eyeball; summary of the method: as §2
Oryctolagus cuniculus [21] = species: Oryctolagus cuniculus; experiment: Toxicity in New Zealand albino rabbit assessed as tolerability at 0.005% by Draize test; format: organism-based; conditions: in vivo
Summary of the method: (§3)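 Ocular tolerability scored by Draize test in New Zealand albino rabbits at three concentrations, compared with placebo.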

Oryctolagus cuniculus [22] = species: Oryctolagus cuniculus; experiment: Toxicity in New Zealand albino rabbit assessed as tolerability at 0.008% by Draize test; format: organism-based; conditions: in vivo; summary of the method: as §3
Oryctolagus cuniculus [23] = species: Oryctolagus cuniculus; experiment: Toxicity in New Zealand albino rabbit assessed as tolerability at 0.01% by Draize test; format: organism-based; conditions: in vivo; summary of the method: as §3
Oryctolagus cuniculus [24] = experiment: Effect on intraocular pressure in carbomer-induced glaucoma in New Zealand albino rabbit assessed as AUC at 0.005%, topical administration measured after 4 hrs; format: functional, organism-based; parameters: time < 4 hr; conditions: Eye; summary of the method: as §1
Oryctolagus cuniculus [25] = experiment: Effect on intraocular pressure in carbomer-induced glaucoma in pigmented rabbit assessed as AUC at 0.005%, topical administration continuously for 5 days; format: functional, organism-based; conditions: Eye; summary of the method: as §1
Oryctolagus cuniculus [26] = experiment: Reduction in intraocular pressure in carbomer-induced glaucoma in pigmented rabbit at 0.005%, single topical administration measured over 4 hrs relative to latanoprost; parameters: scale not given: the % may be the effect or the level left
Oryctolagus cuniculus [27] = experiment: Effect on intraocular pressure in carbomer-induced glaucoma in pigmented rabbit assessed as AUC at 0.005%, single topical administration measured over 4 hrs by tonometry; conditions: Eye

`Oc1ccc(-c2cc(=S)ss2)cc1` was tested, and the Activity (Oryctolagus cuniculus [1]) was 29.5 mmHg, the Activity (Oryctolagus cuniculus [2]) was 28 mmHg and the Activity (Oryctolagus cuniculus [3]) was 26.2 mmHg. It also gave an Activity (Oryctolagus cuniculus [4]) of 25 mmHg, an Activity (Oryctolagus cuniculus [5]) of 25.2 mmHg and an Activity (Oryctolagus cuniculus [6]) of 30 mmHg. For the same compound, the Activity (Oryctolagus cuniculus [7]) was 29 mmHg, the Activity (Oryctolagus cuniculus [8]) was 26 mmHg and the Activity (Oryctolagus cuniculus [9]) was 23.5 mmHg. It also gave an Activity (Oryctolagus cuniculus [10]) of 26.7 mmHg, an Activity (Oryctolagus cuniculus [11]) of 26 mmHg and an Activity (Oryctolagus cuniculus [12]) of 23 mmHg. The Activity (Oryctolagus cuniculus [13]) was 22.2 mmHg, the Activity (Oryctolagus cuniculus [14]) was 22 mmHg and the Activity (Oryctolagus cuniculus [15]) was 58.3 pmol/mL. It also gave an Activity (Oryctolagus cuniculus [16]) of 60.4 pmol/mL and an Activity (Oryctolagus cuniculus [17]) of 122 fmol/mL.
`O=C(CCC/C=C\C[C@@H]1[C@@H](CC[C@@H](O)CCc2ccccc2)[C@H](O)C[C@@H]1O)Oc1ccc(-c2cc(=S)ss2)cc1` showed an Activity (Oryctolagus cuniculus [18]) of 27%, an Activity (Oryctolagus cuniculus [15]) of 60.04 pmol/mL and an Activity (Oryctolagus cuniculus [19]) of 69.83 pmol/mL. It also gave an Activity (Oryctolagus cuniculus [20]) of 82.89 pmol/mL, an Activity (Oryctolagus cuniculus [16]) of 65.27 pmol/mL and an Activity (Oryctolagus cuniculus [17]) of 118 fmol/mL. The Activity (Oryctolagus cuniculus [21]) was “Non-toxic”, the Activity (Oryctolagus cuniculus [22]) was “Non-toxic” and the Activity (Oryctolagus cuniculus [23]) was “Non-toxic”. It also gave an AUC (Oryctolagus cuniculus [24]) of 106 mmHg.hr, an AUC (Oryctolagus cuniculus [25]) of 2090 mmHg.hr and an Activity (Oryctolagus cuniculus [26]) of 30.8%. The AUC (Oryctolagus cuniculus [27]) was 75.2 mmHg.hr.
With `CC(C)OC(=O)CCC/C=C\C[C@@H]1[C@@H](CC[C@@H](O)CCc2ccccc2)[C@H](O)C[C@@H]1O` [LATANOPROST] the Activity (Oryctolagus cuniculus [15]) was 38.7 pmol/mL, the Activity (Oryctolagus cuniculus [16]) was 36.44 pmol/mL and the Activity (Oryctolagus cuniculus [17]) was 71.8 fmol/mL. It also gave an AUC (Oryctolagus cuniculus [24]) of 119 mmHg.hr, an AUC (Oryctolagus cuniculus [25]) of 2660 mmHg.hr and an AUC (Oryctolagus cuniculus [27]) of 109 mmHg.hr.
